According to ChEMBL document CHEMBL1124532, “Angiotensin converting enzyme inhibitors: spirapril and related compounds” (J Med Chem, 1989):

What was measured:
[1] = species on record: Canis familiaris; assay: Compound was tested for its efficacy in dog; type: functional, Canis lupus familiaris
[2] = molecular target: T1, Angiotensin-converting enzyme (Rattus norvegicus) (UniProt P47820); assay: Compound tested in vivo for inhibition of angiotensin converting enzyme in rat; type: organism-based
T1 sequence (whole entry): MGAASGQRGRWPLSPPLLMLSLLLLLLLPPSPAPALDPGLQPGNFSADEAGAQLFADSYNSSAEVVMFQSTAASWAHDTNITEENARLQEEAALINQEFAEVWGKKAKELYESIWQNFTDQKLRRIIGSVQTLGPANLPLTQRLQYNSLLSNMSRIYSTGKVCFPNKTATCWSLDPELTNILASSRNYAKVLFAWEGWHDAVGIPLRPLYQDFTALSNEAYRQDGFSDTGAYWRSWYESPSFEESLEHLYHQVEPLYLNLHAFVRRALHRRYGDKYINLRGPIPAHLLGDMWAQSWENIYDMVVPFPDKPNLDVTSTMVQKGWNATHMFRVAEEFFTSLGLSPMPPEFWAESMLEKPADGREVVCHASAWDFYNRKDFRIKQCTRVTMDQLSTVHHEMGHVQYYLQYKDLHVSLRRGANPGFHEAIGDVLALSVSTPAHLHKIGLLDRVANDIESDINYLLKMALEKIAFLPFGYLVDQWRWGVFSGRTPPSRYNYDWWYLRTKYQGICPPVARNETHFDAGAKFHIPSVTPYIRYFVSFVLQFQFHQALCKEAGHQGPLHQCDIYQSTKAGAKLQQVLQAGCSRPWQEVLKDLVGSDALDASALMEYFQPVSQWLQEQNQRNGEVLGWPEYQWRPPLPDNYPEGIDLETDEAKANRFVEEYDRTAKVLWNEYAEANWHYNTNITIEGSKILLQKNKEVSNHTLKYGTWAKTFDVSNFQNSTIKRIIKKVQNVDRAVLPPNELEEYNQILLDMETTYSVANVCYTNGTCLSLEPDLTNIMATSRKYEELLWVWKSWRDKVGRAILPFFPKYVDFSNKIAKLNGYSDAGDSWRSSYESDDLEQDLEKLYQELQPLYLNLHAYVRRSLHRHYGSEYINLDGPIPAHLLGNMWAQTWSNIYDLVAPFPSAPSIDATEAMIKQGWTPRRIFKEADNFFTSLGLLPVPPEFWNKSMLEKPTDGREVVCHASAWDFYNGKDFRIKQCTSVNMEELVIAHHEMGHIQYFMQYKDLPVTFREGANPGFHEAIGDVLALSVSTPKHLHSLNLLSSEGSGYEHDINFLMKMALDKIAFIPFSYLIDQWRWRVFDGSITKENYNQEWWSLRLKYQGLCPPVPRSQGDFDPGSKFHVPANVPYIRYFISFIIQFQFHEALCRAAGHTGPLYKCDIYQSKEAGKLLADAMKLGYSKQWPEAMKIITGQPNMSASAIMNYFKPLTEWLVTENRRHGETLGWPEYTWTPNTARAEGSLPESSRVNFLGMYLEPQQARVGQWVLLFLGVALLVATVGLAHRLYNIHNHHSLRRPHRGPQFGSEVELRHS
Outline: (§1)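 Male Sprague-Dawley rats (280–365 g) anesthetized with inactin (100 mg/kg ip) or dial urethane, with carotid blood pressure recorded. AI 1 µg/kg iv was given before and 5 min after each cumulative iv drug dose (3, 10, 30 µg/kg; EtOH/saline, ≤12% EtOH). Percent of control pressor response was regressed on log dose to give ID50 per animal, then averaged.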

[3] = molecular target: T2, Angiotensin-converting enzyme (Rattus norvegicus, UniProt P47820); assay: (§2) Compound tested in vitro for inhibition of Angiotensin I converting enzyme
T2 sequence (P47820 whole entry): T1 sequence (whole entry)
Outline: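 In vitro ACE inhibition by the Cushman–Cheung procedure using crude enzyme preparations whose batches varied over time. IC50 determined with a reference inhibitor run concurrently.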

[4] = molecular target: T3, Angiotensin-converting enzyme (Homo sapiens, UniProt P12821); assay: Compound was tested for inhibitory activity against angiotensin converting enzyme when administered intravenously to anesthetized dogs; conditions: Canis lupus familiaris; target entry is the homologue from another species
T3 sequence (P12821 whole entry): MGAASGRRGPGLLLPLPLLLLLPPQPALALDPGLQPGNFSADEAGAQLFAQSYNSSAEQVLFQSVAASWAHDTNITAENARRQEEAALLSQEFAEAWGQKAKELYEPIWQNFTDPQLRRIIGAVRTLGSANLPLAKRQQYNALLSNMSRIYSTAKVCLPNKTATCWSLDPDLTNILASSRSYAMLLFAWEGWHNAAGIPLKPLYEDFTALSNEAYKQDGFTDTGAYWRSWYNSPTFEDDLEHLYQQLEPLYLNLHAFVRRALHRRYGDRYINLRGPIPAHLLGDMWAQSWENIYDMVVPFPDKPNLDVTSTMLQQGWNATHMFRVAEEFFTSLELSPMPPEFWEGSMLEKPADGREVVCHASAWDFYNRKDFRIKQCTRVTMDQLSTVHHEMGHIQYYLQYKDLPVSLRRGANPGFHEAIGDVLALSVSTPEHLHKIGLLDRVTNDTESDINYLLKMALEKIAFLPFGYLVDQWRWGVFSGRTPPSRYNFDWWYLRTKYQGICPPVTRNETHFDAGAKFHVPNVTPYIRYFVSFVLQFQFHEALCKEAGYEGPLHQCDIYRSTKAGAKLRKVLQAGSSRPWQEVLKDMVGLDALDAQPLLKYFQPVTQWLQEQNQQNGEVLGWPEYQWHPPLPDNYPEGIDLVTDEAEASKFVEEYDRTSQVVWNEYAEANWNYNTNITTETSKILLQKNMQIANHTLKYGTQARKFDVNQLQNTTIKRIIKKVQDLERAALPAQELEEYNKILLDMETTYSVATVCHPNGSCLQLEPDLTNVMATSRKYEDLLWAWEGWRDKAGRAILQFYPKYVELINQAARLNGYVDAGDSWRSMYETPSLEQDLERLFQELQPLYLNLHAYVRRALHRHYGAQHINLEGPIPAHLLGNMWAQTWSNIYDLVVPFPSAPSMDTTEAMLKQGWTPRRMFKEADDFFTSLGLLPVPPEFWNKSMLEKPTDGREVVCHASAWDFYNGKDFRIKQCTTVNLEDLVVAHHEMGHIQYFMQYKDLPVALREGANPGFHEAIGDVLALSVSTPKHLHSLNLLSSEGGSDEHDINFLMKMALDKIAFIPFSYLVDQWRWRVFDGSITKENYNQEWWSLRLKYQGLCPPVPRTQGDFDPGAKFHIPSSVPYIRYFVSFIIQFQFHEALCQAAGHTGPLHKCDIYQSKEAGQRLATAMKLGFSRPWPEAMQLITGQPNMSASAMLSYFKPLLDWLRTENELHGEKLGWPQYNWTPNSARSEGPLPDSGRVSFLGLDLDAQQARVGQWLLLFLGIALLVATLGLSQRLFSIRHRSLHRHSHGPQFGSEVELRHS

[5] = molecular target: T1, Angiotensin-converting enzyme (Rattus norvegicus); assay: Compound tested in vivo for inhibition of Angiotensin I converting enzyme in rat; type: organism-based; outline: as §1
[6] = Compound tested in vitro for inhibition of Angiotensin I converting enzyme in rat
Outline: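 Cushman–Cheung method using crude ACE enzyme preparations, with batches varying over the study period. IC50 was determined, and a reference ACE inhibitor was assayed concurrently in each run.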

[7] = molecular target: T3, Angiotensin-converting enzyme; assay: as §2

In the case of `CCOC(=O)[C@H](CCc1ccccc1)N[C@@H](C)C(=O)N1CC2(C[C@H]1C(=O)O)SCCS2`, the Efficacy [1] is reported as 0.3 mg/kg, the ID50 [2] is reported as 0.016 mg/kg and the IC50 [3] is reported as 67 nM. It also gave an ID50 [4] of 0.3 mg/kg.

For `CCOC(=O)[C@H](CCc1ccccc1)NCC(=O)N1CC2(C[C@H]1C(=O)O)SCCS2`, the ID50 [5] was 0.221 mg/kg.

`C[C@H](N[C@@H](CCc1ccccc1)C(=O)O)C(=O)N1CCC[C@H]1C(=O)O` gave an ID50 [5] of 0.015 mg/kg.

With `NCCCC[C@H](N[C@@H](CCc1ccccc1)C(=O)O)C(=O)N1CCC[C@H]1C(=O)O` [LISINOPRIL ANHYDROUS] the IC50 [6] was 1.2 nM.

Compound `CCOC(=O)C(CCc1ccccc1)N[C@@H](C)C(=O)N1CC2(C[C@H]1C(=O)O)SCCS2` (stereo partly drawn) has an IC50 [6] of 92 nM.

For `CCOC(=O)[C@H](CCc1ccccc1)N[C@@H](CCCCN)C(=O)N1CC2(C[C@H]1C(=O)O)SCCS2`, the ID50 [5] was 0.01 mg/kg and the IC50 [7] was 200 nM.

`CCOC(=O)[C@H](CCc1ccccc1)N[C@@H](C)C(=O)N1CCC[C@H]1C(=O)O` gave an ID50 [2] of 0.057 mg/kg.

Compound `NCCCC[C@H](N[C@@H](CCc1ccccc1)C(=O)O)C(=O)N1CC2(C[C@H]1C(=O)O)SCCS2` has an ID50 [5] of 0.01 mg/kg and an IC50 [7] of 0.5 nM.
